Laboratory results as given in ChEMBL document CHEMBL1135983, “Cyclohexylmethylpiperidinyltriphenylpropioamide: a selective muscarinic M(3) antagonist discriminating against the other receptor subtypes” (J Med Chem, 2002).

Experiments:
[1] = biological target: T1, Muscarinic acetylcholine receptor M5 (Homo sapiens, UniProt P08912); test: Binding affinity (Ki) against binding of [3H]NMS using membranes from CHO cells expressing cloned human Muscarinic acetylcholine receptor M5; type: cell membranes
T1 sequence (P08912 whole entry): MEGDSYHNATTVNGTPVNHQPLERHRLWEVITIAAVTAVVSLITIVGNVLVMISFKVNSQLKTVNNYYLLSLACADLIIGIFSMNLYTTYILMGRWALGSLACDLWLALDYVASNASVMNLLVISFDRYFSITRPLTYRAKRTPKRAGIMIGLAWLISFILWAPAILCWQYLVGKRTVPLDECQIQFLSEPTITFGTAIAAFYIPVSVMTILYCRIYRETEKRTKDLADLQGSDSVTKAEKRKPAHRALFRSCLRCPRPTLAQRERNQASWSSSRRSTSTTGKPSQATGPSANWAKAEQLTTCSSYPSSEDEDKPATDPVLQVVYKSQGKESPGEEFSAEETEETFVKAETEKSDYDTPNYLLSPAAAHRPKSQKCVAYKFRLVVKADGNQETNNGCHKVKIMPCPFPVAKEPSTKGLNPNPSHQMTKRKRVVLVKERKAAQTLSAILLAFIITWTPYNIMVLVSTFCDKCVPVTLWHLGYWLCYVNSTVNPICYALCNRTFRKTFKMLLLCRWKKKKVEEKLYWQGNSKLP

[2] = biological target: Muscarinic acetylcholine receptor M3 (Homo sapiens, UniProt P20309); test: biochemical; type: cell-based, CHO
[3] = biological target: T2, Muscarinic acetylcholine receptor M1 (Homo sapiens, UniProt P11229); test: biochemical; type: cell-based, CHO
T2 sequence (P11229 whole entry): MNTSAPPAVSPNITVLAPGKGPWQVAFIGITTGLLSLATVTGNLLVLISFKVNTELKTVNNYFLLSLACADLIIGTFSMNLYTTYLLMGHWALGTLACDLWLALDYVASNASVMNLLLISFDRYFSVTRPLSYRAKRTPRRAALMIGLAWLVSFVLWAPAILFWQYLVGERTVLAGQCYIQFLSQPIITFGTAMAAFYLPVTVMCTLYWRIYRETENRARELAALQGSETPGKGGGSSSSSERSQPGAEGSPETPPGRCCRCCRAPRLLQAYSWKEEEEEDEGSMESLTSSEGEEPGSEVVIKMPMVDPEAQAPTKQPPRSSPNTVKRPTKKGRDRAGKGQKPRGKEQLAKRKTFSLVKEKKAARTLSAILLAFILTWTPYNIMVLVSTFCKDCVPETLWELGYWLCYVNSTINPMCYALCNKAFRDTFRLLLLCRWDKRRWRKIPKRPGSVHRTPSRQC

Homo sapiens [4] = organism: Homo sapiens; test: Selectivity ratio (m4/m3)
Outline: (§1)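 Binding affinities (Ki) were measured at each of the five muscarinic receptor subtypes (m1–m5), with the m3 receptor being human and expressed in CHO cells. The ratio compares the m4 or m5 Ki with the m3 Ki. Values are the mean of two or more independent assays.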

[5] = biological target: T3, Muscarinic acetylcholine receptor M2 (Homo sapiens, UniProt P08172); test: Binding affinity (Ki) against binding of [3H]NMS to membranes from CHO cells expressing cloned human Muscarinic acetylcholine receptor M2; type: cell membranes
T3 sequence (P08172 whole entry): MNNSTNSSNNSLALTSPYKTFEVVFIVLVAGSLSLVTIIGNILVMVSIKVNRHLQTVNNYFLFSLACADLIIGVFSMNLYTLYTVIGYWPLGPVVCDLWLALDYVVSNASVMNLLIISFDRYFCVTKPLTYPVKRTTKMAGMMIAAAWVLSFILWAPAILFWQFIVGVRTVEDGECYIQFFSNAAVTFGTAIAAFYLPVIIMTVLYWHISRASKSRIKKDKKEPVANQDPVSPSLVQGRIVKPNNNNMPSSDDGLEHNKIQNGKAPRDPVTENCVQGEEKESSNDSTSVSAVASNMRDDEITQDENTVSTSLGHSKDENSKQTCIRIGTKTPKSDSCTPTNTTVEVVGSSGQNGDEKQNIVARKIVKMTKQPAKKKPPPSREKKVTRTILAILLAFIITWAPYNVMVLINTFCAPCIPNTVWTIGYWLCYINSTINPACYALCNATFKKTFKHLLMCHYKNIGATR

Homo sapiens [6] = organism: Homo sapiens; test: Selectivity ratio (m5/m3); outline: as §1
[7] = biological target: T4, Muscarinic acetylcholine receptor M4 (Homo sapiens, UniProt P08173); test: Binding affinity (Ki) against binding of [3H]NMS using membranes from CHO cells expressing cloned human Muscarinic acetylcholine receptor M4; type: cell membranes
T4 sequence (P08173 whole entry): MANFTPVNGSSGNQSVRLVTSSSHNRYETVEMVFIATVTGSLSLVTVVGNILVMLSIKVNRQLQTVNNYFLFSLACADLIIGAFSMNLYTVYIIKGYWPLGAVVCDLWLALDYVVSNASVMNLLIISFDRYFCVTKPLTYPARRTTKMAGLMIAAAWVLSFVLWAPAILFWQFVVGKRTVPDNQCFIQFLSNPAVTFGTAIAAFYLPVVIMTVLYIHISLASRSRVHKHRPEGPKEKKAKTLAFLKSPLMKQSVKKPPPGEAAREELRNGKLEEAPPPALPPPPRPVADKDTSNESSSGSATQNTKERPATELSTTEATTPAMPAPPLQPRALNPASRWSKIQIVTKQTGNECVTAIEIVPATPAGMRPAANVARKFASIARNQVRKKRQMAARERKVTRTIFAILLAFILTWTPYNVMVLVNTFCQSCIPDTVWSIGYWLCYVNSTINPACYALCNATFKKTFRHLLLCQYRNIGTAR

Rattus norvegicus [8] = test: 50% in vivo effective dose that inhibits Ach-induced bradycardia (M2) in rat assay systems after intravenous administration was reported; type: functional
Rattus norvegicus [9] = test: 50% in vivo effective dose that inhibits ACh-induced pressor response (M1) in rat assay systems after intravenous administration was reported; type: functional
Rattus norvegicus [10] = test: 50% in vivo effective dose that inhibits ACh-induced bronchoconstriction (M3) in rat assay systems after intravenous administration was reported; type: functional

Muscarinic acetylcholine receptor M3, sequence (P20309 whole entry): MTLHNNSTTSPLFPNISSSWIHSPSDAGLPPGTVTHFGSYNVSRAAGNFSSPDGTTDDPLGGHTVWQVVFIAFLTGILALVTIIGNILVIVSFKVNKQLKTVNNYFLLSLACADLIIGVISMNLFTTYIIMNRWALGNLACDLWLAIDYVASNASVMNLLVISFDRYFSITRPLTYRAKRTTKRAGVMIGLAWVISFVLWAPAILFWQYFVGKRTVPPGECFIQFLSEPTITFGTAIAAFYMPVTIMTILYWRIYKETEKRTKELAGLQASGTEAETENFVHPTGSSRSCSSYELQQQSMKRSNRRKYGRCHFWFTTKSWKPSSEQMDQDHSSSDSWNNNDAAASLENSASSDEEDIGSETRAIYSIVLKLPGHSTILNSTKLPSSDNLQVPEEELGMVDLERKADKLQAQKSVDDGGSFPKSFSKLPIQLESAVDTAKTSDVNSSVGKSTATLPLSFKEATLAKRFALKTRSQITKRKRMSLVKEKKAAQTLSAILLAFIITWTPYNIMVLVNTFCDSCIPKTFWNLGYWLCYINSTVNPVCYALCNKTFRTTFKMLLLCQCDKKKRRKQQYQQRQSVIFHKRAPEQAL

SMILES	Ki [1] [nM]	Ki [2] [nM]	Ki [3] [nM]	Selectivity (Homo sapiens [4])	Ki [5] [nM]	Selectivity (Homo sapiens [6])	Ki [7] [nM]	ED50 (Rattus norvegicus [8]) [mg/kg]	ED50 (Rattus norvegicus [9]) [mg/kg]	ED50 (Rattus norvegicus [10]) [µg/kg]
O=C(CNC(=O)[C@@H]1CCCN1C(=O)CC(c1ccccc1)(c1ccccc1)c1ccccc1)NC[C@H]1CCCN(CC2CCCCC2)C1	2000	2.2	150	19	13	890	43			
O=C(CCNC(=O)[C@@H]1CCCN1C(=O)CC(c1ccccc1)(c1ccccc1)c1ccccc1)NC[C@H]1CCCN(CC2CCCCC2)C1	58	0.27	150	42	12	210	11			
O=C(NC[C@H]1CCCN(CC2CCCCC2)C1)[C@H]1CCCN1C(=O)[C@@H]1CCCN1C(=O)CC(c1ccccc1)(c1ccccc1)c1ccccc1	150	0.25	14	9	0.82	580	2.3			
O=C(CCNC(=O)CC(c1ccccc1)(c1ccccc1)c1ccccc1)NCCC(=O)NC[C@H]1CCCN(CC2CCCCC2)C1	30	0.76	36	41	44	40	31			
O=C(CCCCCNC(=O)CC(c1ccccc1)(c1ccccc1)c1ccccc1)NC[C@H]1CCCN(CC2CCCCC2)C1	210	1	110	30	72	200	30			
CN1[C@@H]2CC[C@H]1C[C@@H](OC(=O)C(CO)c1ccccc1)C2 (some centres not stated) [ATROPINE]								0.0052	0.016	4.3
O=C(CCNC(=O)CNC(=O)CC(c1ccccc1)(c1ccccc1)c1ccccc1)NC[C@H]1CCCN(CC2CCCCC2)C1	37	0.31	120	45	30	120	14	1.55	> 3	15
O=C(CCCNC(=O)CC(c1ccccc1)(c1ccccc1)c1ccccc1)NCCC(=O)NCC1CCCN(CC2CCCCC2)C1 (configuration not stated)	200	2.1	77	29	17	95	60			
O=C(CCCNC(=O)CNC(=O)CC(c1ccccc1)(c1ccccc1)c1ccccc1)NCC1CCCN(CC2CCCCC2)C1 (configuration not stated)	1100	3.3	300	22	270	320	74			
